The values below come from PubChem BioAssay AID588752 (Vanderbilt Specialized Chemistry Center, 2011).

Active and inactive are the calls of the source. No rule for the calls is given here.

For this test, the target named is Muscarinic acetylcholine receptor M5 (Rattus norvegicus) (UniProt P08911). In words: potentiation of ACh response at rat M5 – CHO cells, Fluo-4 calcium mobilization, selectivity assay, dose response (AID 588752). The note with it: Fluo-4, ACh EC20, at 30 µM (top of the series). An outline of the steps: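 System – CHO cells stably expressing rat muscarinic M5 receptor · Timing – 144 s compound pre-incubation, 86 s to EC80, 37 °C · Signal – kinetic Fluo-4 AM fluorescence of intracellular calcium mobilization · Also added – acetylcholine at EC20, then acetylcholine at EC80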
Sequence of Muscarinic acetylcholine receptor M5 (Rattus norvegicus) (P08911 whole entry, looked up): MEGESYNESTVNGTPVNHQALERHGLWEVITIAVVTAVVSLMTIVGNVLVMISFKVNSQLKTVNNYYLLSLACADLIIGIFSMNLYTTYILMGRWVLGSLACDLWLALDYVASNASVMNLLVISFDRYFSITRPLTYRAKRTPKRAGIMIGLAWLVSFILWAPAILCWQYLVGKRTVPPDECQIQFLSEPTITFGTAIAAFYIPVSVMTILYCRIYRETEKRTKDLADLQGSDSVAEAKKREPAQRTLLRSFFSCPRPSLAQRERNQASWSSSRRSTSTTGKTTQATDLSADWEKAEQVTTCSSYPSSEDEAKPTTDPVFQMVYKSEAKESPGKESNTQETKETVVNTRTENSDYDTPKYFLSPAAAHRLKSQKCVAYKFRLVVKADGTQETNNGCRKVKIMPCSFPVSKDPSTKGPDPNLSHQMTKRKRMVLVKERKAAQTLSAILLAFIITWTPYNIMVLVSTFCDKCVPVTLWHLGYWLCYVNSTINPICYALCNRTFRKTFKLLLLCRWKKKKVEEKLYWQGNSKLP
Consider `Cc1nc2sc(C(=O)NCc3ccc4c(c3)OCO4)c(N)c2c(C)c1Cl`, for which the outcome was inactive. Take `Cc1nc2sc(C(=O)NCc3cccnc3)c(N)c2c(C)c1Cl`: the result was inactive.

For the compound `Cc1nc2sc(C(=O)NCc3ccccc3)c(N)c2c(C)c1Cl`, the outcome was inactive. For the compound `Cc1nc2sc(C(=O)NCc3ccncn3)c(N)c2c(C)c1Cl`, the outcome was inactive. To `Cc1nc2sc(C(=O)NCc3nccs3)c(N)c2c(C)c1Cl` belongs “inactive”. In the case of `Cc1nc2sc(C(=O)NCc3ccncc3)c(N)c2c(C)c1Cl`, the outcome was inactive. As to `Cc1nc2sc(C(=O)NCc3cccc(F)c3F)c(N)c2c(C)c1Cl`, the result was inactive. To `Cc1nc2sc(C(=O)NC3CC3)c(N)c2c(C)c1Cl` belongs “inactive”. Then `Cc1nc2sc(C(=O)NCCc3ccncc3)c(N)c2c(C)c1Cl`, with “inactive”.
